Where a name gives a salt, the structure may show the parent alone.

For the assay, the system named is HCT-116. The assay is described as follows: Cytotoxicity against human HCT116 cells assessed as reduction in cell viability after 24 hrs by SRB assay. Type of assay: functional, cell-based. As to conditions: HCT-116, 24 h. Put shortly: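 Human colon cancer HCT-116 cells, read out by sulforhodamine B (SRB) staining, with adriamycin as the positive control.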

In the case of `CC(C)/C=C/C(=O)Nc1ccn([C@H]2CC[C@H](O[C@H]3O[C@H](C)[C@@H](N(C)C)[C@H](O)[C@H]3O)[C@@H](C)O2)c(=O)n1`, the IC50 is 0.78 µM. In the case of `CC(C)C(=O)Nc1ccc(C(=O)Nc2ccn([C@H]3CC[C@H](O[C@H]4O[C@H](C)[C@@H](N(C)C)[C@H](O)[C@H]4O)[C@@H](C)O3)c(=O)n2)cc1`, the IC50 was 6.63 µM. Then `C[C@H]1O[C@@H](n2ccc(NC(=O)Cc3ccccc3)nc2=O)CC[C@@H]1O`, with more than 20 µM; and `CCC(C)/C=C/C(=O)Nc1ccn([C@H]2CC[C@H](O[C@H]3O[C@H](C)[C@@H](N(C)C)[C@H](O)[C@H]3O)[C@@H](C)O2)c(=O)n1` (some centres not stated), with 0.89 µM; and `CC(C)=CC(=O)Nc1ccn([C@H]2C[C@@H](O)[C@H](O)[C@@H](C)O2)c(=O)n1`, with more than 20 µM. Take `CC(C)CC(=O)Nc1ccn([C@H]2CC[C@H](O[C@H]3O[C@H](C)[C@@H](N(C)C)[C@H](O)[C@H]3O)[C@@H](C)O2)c(=O)n1`: the half-maximal inhibitory concentration (IC50) came out at 2.14 µM. For the compound `CC(C)/C=C/C(=O)Nc1ccn([C@H]2CC[C@H](O)[C@@H](C)O2)c(=O)n1`, the IC50 is more than 20 µM.

With `C[C@H]1O[C@@H](n2ccc(NC(=O)CC(C)(C)O)nc2=O)CC[C@@H]1O`, the half-maximal inhibitory concentration (IC50) was more than 20 µM. Consider `CC(=O)C(C)Nc1ccc(C(=O)Nc2ccn([C@H]3CC[C@H](O)[C@@H](C)O3)c(=O)n2)cc1` (some centres not stated), for which the half-inhibitory concentration (IC50) was more than 20 µM. Then `CC(C)=CCC(=O)Nc1ccn([C@H]2CC[C@H](O)[C@@H](C)O2)c(=O)n1`, with more than 20 µM; and `CC(C)CCC(=O)Nc1ccn([C@H]2CC[C@H](O)[C@@H](C)O2)c(=O)n1`, with more than 20 µM. With `CC(C)C(=O)Nc1ccn([C@H]2CC[C@H](O)[C@@H](C)O2)c(=O)n1`, the 50% inhibitory concentration (IC50) was more than 20 µM.

For `CCC(=O)Nc1ccn([C@H]2CC[C@H](O)[C@@H](C)O2)c(=O)n1`, the half-maximal inhibitory concentration (IC50) was more than 20 µM. Then `CC(C)CCC(=O)Nc1ccn([C@H]2CC[C@H](O[C@H]3O[C@H](C)[C@@H](N(C)C)[C@H](O)[C@H]3O)[C@@H](C)O2)c(=O)n1`, with 0.39 µM. Then `CC(=O)Nc1ccn([C@H]2CC[C@H](O)[C@@H](C)O2)c(=O)n1`, with more than 20 µM; and `C/C=C(\C)C(=O)Nc1ccn([C@H]2CC[C@H](O[C@H]3O[C@H](C)[C@@H](N(C)C)[C@H](O)[C@H]3O)[C@@H](C)O2)c(=O)n1`, with 6.45 µM; and `COc1cccc2c1C(=O)c1c(O)c3c(c(O)c1C2=O)C[C@@](O)(C(=O)CO)C[C@@H]3O[C@H]1C[C@H](N)[C@H](O)[C@H](C)O1` [DOXORUBICIN HYDROCHLORIDE], with 0.06 µM.

The values are drawn from ChEMBL document CHEMBL4414563, “Pyrimidine Nucleosides from Streptomyces sp. SSA28” (J Nat Prod, 2019).
